ChEMBL document CHEMBL2086233, “D-proline-based peptidomimetic inhibitors of anthrax lethal factor” (Eur J Med Chem, 2012)

Key:
[1] = biological target: T1, Lethal factor (Bacillus anthracis) (UniProt P15917); experiment: Inhibition of Bacillus anthracis lethal factor using protease substrate-2 assessed as release of p-nitroaniline at 10 uM measured for 10 mins by spectrophotometric assay
T1 sequence (whole entry): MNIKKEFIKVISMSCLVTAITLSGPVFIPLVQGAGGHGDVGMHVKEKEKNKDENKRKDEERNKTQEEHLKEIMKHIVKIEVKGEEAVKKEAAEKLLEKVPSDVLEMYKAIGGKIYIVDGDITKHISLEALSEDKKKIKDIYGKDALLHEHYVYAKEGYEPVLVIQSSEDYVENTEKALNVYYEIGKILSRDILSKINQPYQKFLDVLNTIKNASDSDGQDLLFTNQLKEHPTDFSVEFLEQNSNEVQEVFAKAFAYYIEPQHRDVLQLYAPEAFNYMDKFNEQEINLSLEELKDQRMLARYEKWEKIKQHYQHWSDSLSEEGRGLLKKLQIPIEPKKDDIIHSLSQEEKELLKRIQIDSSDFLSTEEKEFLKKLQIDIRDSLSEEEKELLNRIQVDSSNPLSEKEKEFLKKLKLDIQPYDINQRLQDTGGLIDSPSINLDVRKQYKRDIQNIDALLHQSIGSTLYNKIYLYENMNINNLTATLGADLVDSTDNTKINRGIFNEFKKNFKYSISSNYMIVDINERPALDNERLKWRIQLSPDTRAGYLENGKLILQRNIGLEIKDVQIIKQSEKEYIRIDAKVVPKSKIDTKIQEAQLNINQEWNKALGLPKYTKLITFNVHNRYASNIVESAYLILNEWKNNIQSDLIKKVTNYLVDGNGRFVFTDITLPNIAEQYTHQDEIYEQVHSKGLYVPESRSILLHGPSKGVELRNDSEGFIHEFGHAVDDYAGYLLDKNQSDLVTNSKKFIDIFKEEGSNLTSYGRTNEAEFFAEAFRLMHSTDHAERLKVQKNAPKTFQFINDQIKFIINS
In short: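 Single fixed inhibitor concentration. A405 (p-nitroaniline release) followed 10 min after LF addition. % inhibition from initial velocity versus no-inhibitor control. Mean of three experiments.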

Lethal factor = biological target: T2, Lethal factor (Bacillus anthracis, UniProt P15917); experiment: Inhibition of Bacillus anthracis lethal factor using protease substrate-2 assessed as release of p-nitroaniline measured for 10 mins by spectrophotometric assay
T2 sequence (P15917 whole entry): T1 sequence (whole entry)
In short: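 10 nM LF with lethal factor protease substrate II (pNA-tagged peptide) in 250 mM Na2HPO4, 150 mM NaCl, pH 7.4, 25 °C. A405 followed 10 min after enzyme addition. Inhibitor at five concentrations starting at 500 nM. IC50 by non-linear regression of the dose-response data. Experiments repeated twice.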

Row | Compound | inhibition [1] | IC50 (Lethal factor)
1 | O=C(/C=C/c1ccco1)N[C@H]1C[C@H](C(=O)NO)N(S(=O)(=O)c2ccc(Cl)c(Cl)c2)C1 | 22% | –
2 | COc1ccc(C(=O)N[C@@H]2C[C@H](C(=O)NO)N(S(=O)(=O)c3ccc(Cl)c(Cl)c3)C2)c(OC)c1 | 65% | 2100 nM
3 | O=C(NO)[C@H]1[C@@H](OCc2ccccc2)CCN1S(=O)(=O)c1ccc(Cl)c(Cl)c1 | – | 1400 nM
4 | O=C(NO)[C@H]1C[C@@H](n2cc(-c3ccccc3)nn2)CN1S(=O)(=O)c1ccc(Cl)c(Cl)c1 | 8% | –
5 | O=C(NO)[C@H]1[C@@H](OCc2ccccc2)CCN1S(=O)(=O)c1ccc(Cl)cc1 | – | 1700 nM
6 | O=C(N[C@@H]1C[C@H](C(=O)NO)N(S(=O)(=O)c2ccc(Cl)c(Cl)c2)C1)c1cccs1 | 27% | –
7 | CCCCCCO[C@H]1CCN(S(=O)(=O)c2ccc(Cl)cc2)[C@H]1C(=O)NO | – | > 10000 nM
8 | O=C(NO)[C@H]1C[C@@H](OCc2ccccc2)CN1S(=O)(=O)c1ccc(Cl)c(Cl)c1 | 50% | 9500 nM
9 | O=C(NO)[C@H]1C[C@H](OCc2ccccc2)CN1S(=O)(=O)c1ccc(Cl)c(Cl)c1 | 16% | –
10 | O=C(N[C@H]1C[C@H](C(=O)NO)N(S(=O)(=O)c2ccc(Cl)c(Cl)c2)C1)c1cccs1 | 46% | –
11 | COc1ccc(C(=O)N[C@H]2C[C@H](C(=O)NO)N(S(=O)(=O)c3ccc(Cl)c(Cl)c3)C2)c(OC)c1 | 11% | –
